Test [1] deals with MCF7. Put plainly: Cytotoxicity against human MCF7 cells expressing ER assessed as growth inhibition after 24 hrs by MTS assay. It is filed as functional, cell-based. Particulars: MCF7, 24 h. The essentials: (§1)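 ATCC breast cancer cells kept in RPMI-1640 with 5% FCS, insulin and glutamine under standard conditions. Cells in 96-well plates were treated in triplicate for 24 h with drug or vehicle. MTS viability was read as absorbance at 490 nm, expressed as a percentage of solvent controls, and IC50 was derived.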
On the technique in general: Tetrazolium dyes change colour on reduction, which living cells bring about.

Test [2] relates to MCF7. In words: Cytotoxicity against human MCF7 cells expressing ER, wild type p53, BimEL, BimL and BimS assessed as growth inhibition after 24 hrs by MTS assay. Type of test: functional, cell-based. The conditions noted are these: MCF7, 24 h. In short, it runs like this:
as §1

A further test deals with T47D. Put plainly: Cytotoxicity against BimL, BimS deficient human T47D cells expressing ER, p53 mutant, BimEL assessed as growth inhibition after 24 hrs by MTS assay. It is filed as functional, cell-based. In short, it runs like this: as §1
The subject of the next test is MDA-MB-468. Put plainly: Cytotoxicity against ER deficient human MDA-MB-468 cells expressing p53 mutant, BimEL, BimL and BimS assessed as growth inhibition after 24 hrs by MTS assay. Type of test: functional, cell-based. Particulars: MDA-MB-468, 24 h. In short, it runs like this: as §1
Another test deals with MDA-MB-157. In words: Cytotoxicity against ER, BimL and BimS deficient human MDA-MB-157 cells expressing p53 mutant, BimEL assessed as growth inhibition after 24 hrs by MTS assay. It is filed as functional, cell-based. The conditions noted are these: MDA-MB-157, 24 h. In short, it runs like this: as §1
The next test deals with SK-BR-3. In words: Cytotoxicity against ER deficient human SKBR3 cells expressing p53 mutant, BimEL, BimL and BimS assessed as growth inhibition after 24 hrs by MTS assay. It is filed as functional, cell-based. The conditions noted are these: SK-BR-3, 24 h. The essentials:
as §1

Another test has as its system Hs-578T. Put plainly: Cytotoxicity against ER, BimEL, BimL and BimS deficient human Hs578T cells expressing p53 mutant assessed as growth inhibition after 24 hrs by MTS assay. It is filed as functional, cell-based. The essentials:
as §1

A further test deals with MDA-MB-231. In words: Cytotoxicity against ER, BimEL, BimL and BimS deficient human MDA-MB-231 cells expressing p53 mutant assessed as growth inhibition after 24 hrs by MTS assay. It is filed as functional, cell-based. The conditions noted are these: MDA-MB-231, 24 h. In short, it runs like this: as §1
The subject of another test is MCF-10A. Put plainly: Cytotoxicity against ER, BimL and BimS deficient human MCF10A cells expressing wild type p53, BimEL assessed as growth inhibition after 24 hrs by MTS assay. It is filed as cell-based. The essentials:
(§2)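 Cell lines were obtained from ATCC, plated in 96-well plates, and exposed in triplicate to drug or vehicle for 24 h. Viability was measured by MTS absorbance at 490 nm, taken as a percentage of solvent-treated controls, and IC50 was derived.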

The next test deals with OVCAR-3. In words: Cytotoxicity against BimEL, BimL and BimS deficient human OVCAR3 cells expressing p53 mutant assessed as growth inhibition after 24 hrs by MTS assay. It is filed as functional, cell-based. The conditions noted are these: OVCAR-3, 24 h. In short, it runs like this: as §2
The next test relates to IGROV-1. Put plainly: Cytotoxicity against human IGROV1 cells expressing p53 mutant, BimEL, BimL and BimS assessed as growth inhibition after 24 hrs by MTS assay. It is filed as functional, cell-based. The conditions noted are these: IGROV-1, 24 h. The essentials:
as §2

Another test concerns PC-3. In words: Cytotoxicity against AR and BimS deficient human PC3 cells expressing p53 mutant, BimEL, BimL assessed as growth inhibition after 24 hrs by MTS assay. Type of test: functional, cell-based. The conditions noted are these: PC-3, 24 h. The essentials:
as §2

The next test deals with LNCaP. Put plainly: Cytotoxicity against human LNCAP cells expressing AR, wild type p53, BimEL, BimL and BimS assessed as growth inhibition after 24 hrs by MTS assay. It is filed as functional, cell-based. In short, it runs like this: as §2

SMILES strings stand for the structures. Bounds are passed on as bounds.

By IC50 is commonly meant the concentration needed to halve the response being measured. Take `CCCCCCCCCCCCCCCCCC(=O)C(C)(C)[C@@H](O)COC(C)=O`: the IC50 with MCF7 [1] was found to be 29 µM.

Take `CCCCC/C=C\C/C=C\CCCCCCCC(=O)C[C@@H](O)COC(C)=O`: the IC50 with MCF7 [1] came out at 15.1 µM; with MCF7 [2], 15.1 µM; with T47D, 30.3 µM; in the test with MDA-MB-468, 25 µM; with MDA-MB-157, 12.8 µM; in the test on SK-BR-3, 19.7 µM. For the same compound, the IC50 in the test on Hs-578T is 32.1 µM; in the test on MDA-MB-231, over 39 µM; in the test with MCF-10A, over 39 µM; in the test with OVCAR-3, 27.9 µM; in the test on IGROV-1, 15.6 µM; in the test with PC-3, 30 µM. The half-inhibitory concentration (IC50) in the test with LNCaP came to 22 µM.

With `CCCCCCCCCCCCCCCCCC(=O)C[C@@H](O)COC(C)=O`, the IC50 is 17.1 µM with MCF7 [1]; 18.2 µM in the test with MCF7 [2]; 20.7 µM in the test with T47D; over 39 µM in the test on MDA-MB-468; over 39 µM in the test on MDA-MB-157; over 39 µM in the test on SK-BR-3. The IC50 with Hs-578T, with MDA-MB-231, with MCF-10A, in the test with OVCAR-3, in the test with IGROV-1 and in the test on PC-3 was over 39 µM each time. In the test on LNCaP, the IC50 is over 39 µM.

Regarding `CCCCCCC(=O)C[C@@H](O)COC(C)=O`, the 50% inhibitory concentration (IC50) in the test on MCF7 [1] was over 65 µM.

On to `CCCCC/C=C\C/C=C\CCCCCCCC(=O)C[C@H](COC(=O)c1ccc([N+](=O)[O-])cc1)OC(=O)c1ccc([N+](=O)[O-])cc1`, for which, in the test with MCF7 [1], the IC50 is over 24 µM.

As to `CCCCC/C=C\C/C=C\CCCCCCCC(=O)C[C@@H](O)COC(=O)c1ccccc1`, the IC50 in the test on MCF7 [1] was 27 µM.

For the compound `CCCCC/C=C\C/C=C\CCCCCCCC(=O)C[C@H](COC(=O)c1ccc(Br)cc1)OC(=O)c1ccc(Br)cc1`, the IC50 in the test with MCF7 [1] was over 21 µM.

In the case of `CCCCC/C=C\C/C=C\CCCCCCCC(=O)C[C@H](COC(=O)c1ccccc1)OC(=O)c1ccccc1`, the IC50 with MCF7 [1] was over 27 µM.

As to `CCCCC/C=C\C/C=C\CCCCCCCC(=O)/C=C/COC(=O)c1ccc([N+](=O)[O-])cc1`, in the test on MCF7 [1], the IC50 is over 32 µM.

As to `CCCCC/C=C\C/C=C\CCCCCCCC(=O)C[C@@H](O)COC(=O)c1ccncc1`, the IC50 in the test on MCF7 [1] came to 20.1 µM.

Turning to `CCCCC/C=C\C/C=C\CCCCCCCC(=O)C[C@@H](O)COC(=O)c1ccc(Br)cc1`, the IC50 with MCF7 [1] came to 23.8 µM.

The values above are taken from ChEMBL document CHEMBL1921794, “Synthesis and in vitro evaluation of analogues of avocado-produced toxin (+)-(R)-persin in human breast cancer cells” (Bioorg Med Chem, 2011).
